Results published in ChEMBL document CHEMBL1140655, “Design and synthesis of hepatoselective, pyrrole-based HMG-CoA reductase inhibitors” (Bioorg Med Chem Lett, 2007).
Calls of active or inactive are those of the source. The rule behind the calls is not given here.

Columns and labels:
[1] = target: T1, 3-hydroxy-3-methylglutaryl-coenzyme A reductase (Homo sapiens, UniProt P04035); experiment: Inhibition of HMG-CoA reductase
T1 sequence (P04035 whole entry): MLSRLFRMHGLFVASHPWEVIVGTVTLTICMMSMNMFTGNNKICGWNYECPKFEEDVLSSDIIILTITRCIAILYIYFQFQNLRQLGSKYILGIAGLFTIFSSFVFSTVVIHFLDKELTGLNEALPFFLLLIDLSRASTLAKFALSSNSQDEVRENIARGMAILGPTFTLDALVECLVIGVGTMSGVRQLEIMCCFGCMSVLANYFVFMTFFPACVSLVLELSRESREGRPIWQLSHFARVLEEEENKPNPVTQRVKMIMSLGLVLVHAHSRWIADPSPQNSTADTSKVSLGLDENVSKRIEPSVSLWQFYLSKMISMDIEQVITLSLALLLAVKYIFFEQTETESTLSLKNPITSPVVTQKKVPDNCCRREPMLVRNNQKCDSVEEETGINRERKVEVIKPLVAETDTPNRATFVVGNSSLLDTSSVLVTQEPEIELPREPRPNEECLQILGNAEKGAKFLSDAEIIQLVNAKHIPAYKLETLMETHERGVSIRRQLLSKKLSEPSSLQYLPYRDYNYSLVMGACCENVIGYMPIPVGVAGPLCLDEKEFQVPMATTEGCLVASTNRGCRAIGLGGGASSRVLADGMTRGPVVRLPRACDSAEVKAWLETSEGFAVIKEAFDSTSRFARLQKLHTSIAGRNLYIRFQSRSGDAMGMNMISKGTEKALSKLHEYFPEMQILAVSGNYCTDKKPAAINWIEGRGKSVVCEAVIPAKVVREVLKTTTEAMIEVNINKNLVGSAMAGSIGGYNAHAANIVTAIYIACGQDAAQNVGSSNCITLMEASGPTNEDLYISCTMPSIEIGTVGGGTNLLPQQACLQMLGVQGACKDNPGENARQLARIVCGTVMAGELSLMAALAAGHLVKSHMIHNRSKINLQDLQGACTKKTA

Hepatocyte = experiment: Inhibition of cholesterol synthesis in rat hepatocyte; type: functional, cell-based
[2] = Inhibition of cholesterol synthesis in rat myocyte; type: functional, cell-based; conditions: Ventricular myocyte
Mus musculus = experiment: Inhibition of acute cholesterol synthesis in mouse at 1 mg/kg; type: functional; conditions: for inhibition in vivo at 1 mg/kg: read-out: Inhibition
[3] = Reduction in LDL cholesterol on cholestyramine-primed hamster serum at 10 mg/kg, po after 7 days; type: functional; parameters: scale not given: the % may be the effect or the level left
Procedure, shortened: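 Cholestyramine-primed hamsters were dosed orally at 10 mg/kg once daily for 7 days. At the end of treatment, serum LDL-C was measured and percent reduction calculated against an untreated control group.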

[4] = Reduction in LDL cholesterol on cholestyramine-primed orally dosed hamster plasma after 7 days; type: functional; conditions: Cricetulus griseus, po, 168 h
Procedure, shortened: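 Cholestyramine-primed hamsters were dosed orally once daily for 7 days at 0.1, 0.5, 1, 5, 10 or 50 mg/kg (separate groups, n = 10 each). Animals were sacrificed 2 h after the final dose and plasma LDL measured. Results are mean ± SEM percent change from control, with ED50 derived from the dose–response.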

CC(C)NC(=O)c1c(-c2ccccc2)c(-c2ccc(F)cc2)c(CC[C@@H](O)C[C@@H](O)CC(=O)O)n1C(C)C
IC50 [1]: 15 nM | IC50 (Hepatocyte): 1.6 nM | IC50 [2]: 1930 nM | inhibition in vivo at 1 mg/kg (Mus musculus): 73%

CCC(C)(C)C(=O)O[C@H]1C[C@@H](C)C=C2C=C[C@H](C)[C@H](CC[C@@H]3C[C@@H](O)CC(=O)O3)[C@H]21 [SIMVASTATIN]
IC50 (Hepatocyte): 1.3 nM | IC50 [2]: 150 nM

CNC(=O)c1c(-c2ccccc2)c(-c2ccc(F)cc2)c(CC[C@@H](O)C[C@@H](O)CC(=O)[O-])n1C(C)C.[Na+]
IC50 [1]: 8.8 nM | IC50 (Hepatocyte): 1.2 nM | IC50 [2]: 5300 nM | inhibition in vivo at 1 mg/kg (Mus musculus): 83% | Activity [3]: -12%

COc1ccc(CNC(=O)c2c(-c3ccccc3)c(-c3ccc(F)cc3)c(CC[C@@H](O)C[C@@H](O)CC(=O)O)n2C(C)C)cc1
IC50 [1]: 0.8 nM | IC50 (Hepatocyte): 0.4 nM | IC50 [2]: 310 nM | inhibition in vivo at 1 mg/kg (Mus musculus): 52%

CC(C)n1c(CC[C@@H](O)C[C@@H](O)CC(=O)[O-])c(-c2ccc(F)cc2)c(-c2ccccc2)c1C(N)=O.[Na+]
IC50 [1]: 3 nM | IC50 (Hepatocyte): 0.6 nM | IC50 [2]: 2450 nM | inhibition in vivo at 1 mg/kg (Mus musculus): 85% | Activity [3]: -11%

Cc1cnc(CNC(=O)c2c(-c3ccccc3)c(-c3ccc(F)cc3)c(CC[C@@H](O)C[C@@H](O)CC(=O)O)n2C(C)C)[nH]1
IC50 [1]: 3.4 nM | IC50 (Hepatocyte): 0.5 nM | IC50 [2]: 10400 nM | inhibition in vivo at 1 mg/kg (Mus musculus): 11%

CC(C)n1c(CC[C@@H](O)C[C@@H](O)CC(=O)O)c(-c2ccc(F)cc2)c(-c2ccccc2)c1C(=O)NCc1ccc(C(=O)O)cc1
IC50 [1]: 2.2 nM | IC50 (Hepatocyte): 0.1 nM | IC50 [2]: 7920 nM | inhibition in vivo at 1 mg/kg (Mus musculus): 7%

CC(C)n1c(CC[C@@H](O)C[C@@H](O)CC(=O)O)c(-c2ccc(F)cc2)c(-c2ccccc2)c1C(=O)NCc1ccc(C#N)cc1
IC50 [1]: 0.2 nM | IC50 (Hepatocyte): 0.7 nM | IC50 [2]: 650 nM | inhibition in vivo at 1 mg/kg (Mus musculus): 47%

CC(C)n1c(CC[C@@H](O)C[C@@H](O)CC(=O)[O-])c(-c2ccc(F)cc2)c(-c2ccccc2)c1C(=O)NC1CC1.[Na+]
IC50 [1]: 3.8 nM | IC50 (Hepatocyte): 2 nM | IC50 [2]: 2780 nM | inhibition in vivo at 1 mg/kg (Mus musculus): 70% | Activity [3]: -24%

CC(C)n1c(CC[C@@H](O)C[C@@H](O)CC(=O)O)c(-c2ccc(F)cc2)c(-c2ccccc2)c1C(=O)N(C)C
IC50 [1]: 20 nM | IC50 (Hepatocyte): 0.9 nM | IC50 [2]: 1580 nM | inhibition in vivo at 1 mg/kg (Mus musculus): 85%

CC(C)n1c(CC[C@@H](O)C[C@@H](O)CC(=O)O)c(-c2ccc(F)cc2)c(-c2ccc(F)cc2)c1C(=O)Nc1cccc(C(=O)N(C)C)c1
IC50 [1]: 0.3 nM | IC50 (Hepatocyte): 0.2 nM | IC50 [2]: 549 nM | inhibition in vivo at 1 mg/kg (Mus musculus): 20%

CC(C)c1nc(N(C)S(C)(=O)=O)nc(-c2ccc(F)cc2)c1/C=C/[C@@H](O)C[C@@H](O)CC(=O)O [ROSUVASTATIN]
IC50 [1]: 3.1 nM | IC50 (Hepatocyte): 0.27 nM | IC50 [2]: 250 nM | inhibition in vivo at 1 mg/kg (Mus musculus): 82% | Activity [3]: -25%

Cc1csc(CNC(=O)c2c(-c3ccccc3)c(-c3ccc(F)cc3)c(CC[C@@H](O)C[C@@H](O)CC(=O)O)n2C(C)C)n1
IC50 [1]: 1.5 nM | IC50 (Hepatocyte): 1.5 nM | IC50 [2]: 1010 nM | inhibition in vivo at 1 mg/kg (Mus musculus): 33%

CC(C)n1c(CC[C@@H](O)C[C@@H](O)CC(=O)O)c(-c2ccc(F)cc2)c(-c2ccccc2)c1C(=O)Nc1ccc(C(=O)O)cc1
IC50 [1]: 0.3 nM | IC50 (Hepatocyte): 0.1 nM | IC50 [2]: 12600 nM | inhibition (Mus musculus): inactive

CC(C)n1c(CC[C@@H](O)C[C@@H](O)CC(=O)O)c(-c2ccc(F)cc2)c(-c2ccccc2)c1C(=O)Nc1ccc(O)cc1
IC50 [1]: 0.4 nM | IC50 (Hepatocyte): 0.5 nM | IC50 [2]: 626 nM | inhibition in vivo at 1 mg/kg (Mus musculus): 48%

CCNC(=O)c1c(-c2ccccc2)c(-c2ccc(F)cc2)c(CC[C@@H](O)C[C@@H](O)CC(=O)[O-])n1C(C)C.[Na+]
IC50 [1]: 12 nM | IC50 (Hepatocyte): 0.7 nM | IC50 [2]: 2270 nM | inhibition in vivo at 1 mg/kg (Mus musculus): 76% | Activity [3]: -24% | ED50 [4]: 3 mg/kg

CC(C)n1c(CC[C@@H](O)C[C@@H](O)CC(=O)O)c(-c2ccc(F)cc2)c(-c2ccc(F)cc2)c1C(=O)Nc1ccccc1
IC50 (Hepatocyte): 0.4 nM | IC50 [2]: 145 nM | inhibition in vivo at 1 mg/kg (Mus musculus): 75%

Cc1cc(CNC(=O)c2c(-c3ccccc3)c(-c3ccc(F)cc3)c(CC[C@@H](O)C[C@@H](O)CC(=O)O)n2C(C)C)n[nH]1
IC50 [1]: 2.6 nM | IC50 (Hepatocyte): 0.5 nM | IC50 [2]: 10400 nM

CC(C)n1c(CC[C@@H](O)C[C@@H](O)CC(=O)O)c(-c2ccc(F)cc2)c(-c2ccccc2)c1C(=O)Nc1ccccc1
IC50 [1]: 1.8 nM | IC50 (Hepatocyte): 1 nM | IC50 [2]: 229 nM | inhibition in vivo at 1 mg/kg (Mus musculus): 57%

CC(C)n1c(CC[C@@H](O)C[C@@H](O)CC(=O)O)c(-c2ccc(F)cc2)c(-c2ccccc2)c1C(=O)Nc1ccc(C(N)=O)cc1
IC50 [1]: 0.3 nM | IC50 (Hepatocyte): 0.1 nM | IC50 [2]: 684 nM | inhibition in vivo at 1 mg/kg (Mus musculus): 45%

COc1cccc(CNC(=O)c2c(-c3ccccc3)c(-c3ccc(F)cc3)c(CC[C@@H](O)C[C@@H](O)CC(=O)O)n2C(C)C)c1
IC50 [1]: 1.8 nM | IC50 (Hepatocyte): 0.1 nM | IC50 [2]: 130 nM

COc1cccc(NC(=O)c2c(-c3ccc(F)cc3)c(-c3ccc(F)cc3)c(CC[C@@H](O)C[C@@H](O)CC(=O)O)n2C(C)C)c1
IC50 [1]: 6.6 nM | IC50 (Hepatocyte): 0.3 nM | IC50 [2]: 50 nM | inhibition in vivo at 1 mg/kg (Mus musculus): 54%

CC(C)n1c(CC[C@@H](O)C[C@@H](O)CC(=O)O)c(-c2ccc(F)cc2)c(-c2ccccc2)c1C(=O)NCc1ccccn1
IC50 [1]: 0.8 nM | IC50 (Hepatocyte): 0.1 nM | IC50 [2]: 472 nM | inhibition in vivo at 1 mg/kg (Mus musculus): 39%

CC(C)n1c(CC[C@@H](O)C[C@@H](O)CC(=O)O)c(-c2ccc(F)cc2)c(-c2ccccc2)c1C(=O)NCc1ccc(C(=O)N(C)C)cc1
IC50 [1]: 1.2 nM | IC50 (Hepatocyte): 4.9 nM | IC50 [2]: 6520 nM | inhibition in vivo at 1 mg/kg (Mus musculus): 38%

CC(C)n1c(CC[C@@H](O)C[C@@H](O)CC(=O)O)c(-c2ccc(F)cc2)c(-c2ccccc2)c1C(=O)Nc1ccc(S(N)(=O)=O)cc1
IC50 [1]: 2.9 nM | IC50 (Hepatocyte): 0.3 nM | IC50 [2]: 1790 nM | inhibition in vivo at 1 mg/kg (Mus musculus): 32%

CC(C)n1c(CC[C@@H](O)C[C@@H](O)CC(=O)O)c(-c2ccc(F)cc2)c(-c2ccccc2)c1C(=O)NCc1cccc(C(N)=O)c1
IC50 [1]: 1.2 nM | IC50 (Hepatocyte): 0.1 nM | IC50 [2]: 3100 nM | inhibition in vivo at 1 mg/kg (Mus musculus): 22%

Cc1cc(CNC(=O)c2c(-c3ccccc3)c(-c3ccc(F)cc3)c(CC[C@@H](O)C[C@@H](O)CC(=O)O)n2C(C)C)nn1C
IC50 [1]: 0.6 nM | IC50 (Hepatocyte): 0.9 nM | IC50 [2]: 3230 nM | inhibition in vivo at 1 mg/kg (Mus musculus): 19%

CC(C)n1c(CC[C@@H](O)C[C@@H](O)CC(=O)O)c(-c2ccc(F)cc2)c(-c2ccc(F)cc2)c1C(=O)Nc1cccc(O)c1
IC50 [1]: 0.7 nM | IC50 (Hepatocyte): 1.2 nM | IC50 [2]: 524 nM | inhibition in vivo at 1 mg/kg (Mus musculus): 22%

CC(C)n1c(CC[C@@H](O)C[C@@H](O)CC(=O)O)c(-c2ccc(F)cc2)c(-c2ccccc2)c1C(=O)NCc1ccccc1
IC50 [1]: 0.8 nM | IC50 (Hepatocyte): 0.3 nM | IC50 [2]: 44 nM | inhibition in vivo at 1 mg/kg (Mus musculus): 46%

CC(C)n1c(CC[C@@H](O)C[C@@H](O)CC(=O)O)c(-c2ccc(F)cc2)c(-c2ccccc2)c1C(=O)Nc1ccc(C(=O)N(C)C)cc1
IC50 [1]: 1.4 nM | IC50 (Hepatocyte): 0.7 nM | IC50 [2]: 1110 nM | inhibition in vivo at 1 mg/kg (Mus musculus): 10%

COCc1ccc(CNC(=O)c2c(-c3ccccc3)c(-c3ccc(F)cc3)c(CC[C@@H](O)C[C@@H](O)CC(=O)O)n2C(C)C)cc1
IC50 [1]: 0.7 nM | IC50 (Hepatocyte): 1.5 nM | IC50 [2]: 211 nM
